Source: ChEMBL document CHEMBL1268976, “Stereocontrolled facile synthesis and antimicrobial activity of oximes and oxime ethers of diversely substituted bispidines” (2010)
In brackets after ≈: the same amount, converted by molar mass.

What was measured:
Assay type in all cases: functional
Bacillus subtilis = assay: Antibacterial activity against Bacillus subtilis by broth microdilution method
Outline: (§1)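 In vitro broth microdilution following the NCCLS standard for bacteria (M7-A5). The test panel was Bacillus subtilis, Staphylococcus aureus, Klebsiella pneumoniae and Pseudomonas aeruginosa.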

Staphylococcus aureus = assay: Antibacterial activity against Staphylococcus aureus by broth microdilution method; outline: as §1
Klebsiella pneumoniae = assay: Antibacterial activity against Klebsiella pneumoniae by broth microdilution method; outline: as §1
Pseudomonas aeruginosa = assay: Antibacterial activity against Pseudomonas aeruginosa by broth microdilution method; outline: as §1
Candida albicans = assay: Antifungal activity against Candida albicans by broth microdilution method
Outline: (§2)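 Fungal panel of Candida albicans, Candida parapsilosis, Aspergillus niger and Cryptococcus neoformans, tested in vitro by standard NCCLS broth microdilution. The yeast susceptibility reference cited is M27-A.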

Candida parapsilosis = assay: Antifungal activity against Candida parapsilosis by broth microdilution method; conditions: Lodderomyces parapsilosis; outline: as §2
Aspergillus niger = assay: Antifungal activity against Aspergillus niger by broth microdilution method; outline: as §2
Cryptococcus neoformans = assay: Antimicrobial activity against Cryptococcus neoformans by broth microdilution method; outline: as §2

| SMILES | MIC90 (Bacillus subtilis) [µg/mL] | MIC90 (Staphylococcus aureus) [µg/mL] | MIC90 (Klebsiella pneumoniae) [µg/mL] | MIC90 (Pseudomonas aeruginosa) [µg/mL] | MIC90 (Candida albicans) [µg/mL] | MIC90 (Candida parapsilosis) [µg/mL] | MIC90 (Aspergillus niger) [µg/mL] | MIC90 (Cryptococcus neoformans) [µg/mL] |
| --- | --- | --- | --- | --- | --- | --- | --- | --- |
| CCCOc1ccc(C2NC(c3ccc(OCCC)cc3)C3C(=NO)C2C(c2ccc(OCCC)cc2)NC3c2ccc(OCCC)cc2)cc1 (centres undefined) | > 128 | > 128 | 64 (≈ 92.5 µM) | 64 (≈ 92.5 µM) | > 128 | > 128 | 32 (≈ 46.2 µM) | 32 (≈ 46.2 µM) |
| ON=C1C2C(c3ccc(Cl)cc3)NC(c3ccc(Cl)cc3)C1C(c1ccc(Cl)cc1)NC2c1ccc(Cl)cc1 (centres undefined) | > 128 | 64 (≈ 107 µM) | 16 (≈ 26.8 µM) | 32 (≈ 53.6 µM) | 8 (≈ 13.4 µM) | 128 (≈ 214 µM) | 64 (≈ 107 µM) | > 128 |
| CON=C1C2C(c3ccc(OCc4ccccc4)cc3)NC(c3ccc(OCc4ccccc4)cc3)C1C(c1ccc(OCc3ccccc3)cc1)NC2c1ccc(OCc2ccccc2)cc1 (centres undefined) | > 128 | > 128 | 64 (≈ 71.3 µM) | > 128 | > 128 | > 128 | 64 (≈ 71.3 µM) | > 128 |
| ON=C1C2C(c3cccc(Cl)c3)NC(c3cccc(Cl)c3)C1C(c1cccc(Cl)c1)NC2c1cccc(Cl)c1 (centres undefined) | > 128 | > 128 | > 128 | 64 (≈ 107 µM) | > 128 | > 128 | 64 (≈ 107 µM) | > 128 |
| CON=C1C2C(c3cccc(Oc4ccccc4)c3)NC(c3cccc(Oc4ccccc4)c3)C1C(c1cccc(Oc3ccccc3)c1)NC2c1cccc(Oc2ccccc2)c1 (centres undefined) | > 128 | > 128 | > 128 | > 128 | 64 (≈ 76 µM) | 128 (≈ 152 µM) | 128 (≈ 152 µM) | > 128 |
| C=CCOc1ccc(C2NC(c3ccc(OCC=C)cc3)C3C(=NO)C2C(c2ccc(OCC=C)cc2)NC3c2ccc(OCC=C)cc2)cc1 (centres undefined) | 128 (≈ 187 µM) | > 128 | 64 (≈ 93.6 µM) | > 128 | > 128 | 64 (≈ 93.6 µM) | 64 (≈ 93.6 µM) | > 128 |
| CON=C1C2C(c3ccc(Br)cc3)NC(c3ccc(Br)cc3)C1C(c1ccc(Br)cc1)NC2c1ccc(Br)cc1 (centres undefined) | 64 (≈ 81.1 µM) | > 128 | > 128 | > 128 | > 128 | 16 (≈ 20.3 µM) | > 128 | > 128 |
| CON=C1C2C(c3ccccc3)NC(c3ccccc3)C1C(c1ccccc1)NC2c1ccccc1 (centres undefined) | > 128 | > 128 | > 128 | 128 (≈ 270 µM) | 128 (≈ 270 µM) | > 128 | > 128 | > 128 |
| ON=C1C2C(c3ccccc3Cl)NC(c3ccccc3Cl)C1C(c1ccccc1Cl)NC2c1ccccc1Cl (centres undefined) | > 128 | 64 (≈ 107 µM) | 32 (≈ 53.6 µM) | 16 (≈ 26.8 µM) | 16 (≈ 26.8 µM) | > 128 | 8 (≈ 13.4 µM) | 16 (≈ 26.8 µM) |
| ON=C1C2C(c3cccc(F)c3)NC(c3cccc(F)c3)C1C(c1cccc(F)c1)NC2c1cccc(F)c1 (centres undefined) | 128 (≈ 241 µM) | > 128 | 64 (≈ 120 µM) | 64 (≈ 120 µM) | 32 (≈ 60.2 µM) | > 128 | 64 (≈ 120 µM) | > 128 |
| CCc1ccc(C2NC(c3ccc(CC)cc3)C3C(=NO)C2C(c2ccc(CC)cc2)NC3c2ccc(CC)cc2)cc1 (centres undefined) | > 128 | > 128 | > 128 | 32 (≈ 56 µM) | > 128 | 64 (≈ 112 µM) | > 128 | > 128 |
| CCOc1ccccc1C1NC(c2ccccc2OCC)C2C(=NO)C1C(c1ccccc1OCC)NC2c1ccccc1OCC (centres undefined) | > 128 | > 128 | 64 (≈ 101 µM) | 32 (≈ 50.3 µM) | > 128 | > 128 | 32 (≈ 50.3 µM) | 64 (≈ 101 µM) |
| COc1cccc(C2NC(c3cccc(OC)c3)C3C(=NO)C2C(c2cccc(OC)c2)NC3c2cccc(OC)c2)c1 (centres undefined) | > 128 | > 128 | > 128 | 128 (≈ 221 µM) | > 128 | > 128 | 64 (≈ 110 µM) | > 128 |
| Cc1ccc(C2NC(c3ccc(C)cc3)C3C(=NO)C2C(c2ccc(C)cc2)NC3c2ccc(C)cc2)cc1 (centres undefined) | > 128 | > 128 | > 128 | 32 (≈ 62.1 µM) | 64 (≈ 124 µM) | 32 (≈ 62.1 µM) | > 128 | > 128 |
| CON=C1C2C(c3ccc(C(C)C)cc3)NC(c3ccc(C(C)C)cc3)C1C(c1ccc(C(C)C)cc1)NC2c1ccc(C(C)C)cc1 (centres undefined) | > 128 | 128 (≈ 199 µM) | 128 (≈ 199 µM) | 16 (≈ 24.9 µM) | 128 (≈ 199 µM) | 8 (≈ 12.5 µM) | 128 (≈ 199 µM) | > 128 |
| CSc1ccc(C2NC(c3ccc(SC)cc3)C3C(=NO)C2C(c2ccc(SC)cc2)NC3c2ccc(SC)cc2)cc1 (centres undefined) | > 128 | > 128 | 32 (≈ 49.7 µM) | 16 (≈ 24.8 µM) | 32 (≈ 49.7 µM) | 32 (≈ 49.7 µM) | 16 (≈ 24.8 µM) | 32 (≈ 49.7 µM) |
| ON=C1C2C(c3ccccc3F)NC(c3ccccc3F)C1C(c1ccccc1F)NC2c1ccccc1F (centres undefined) | 64 (≈ 120 µM) | > 128 | 32 (≈ 60.2 µM) | 16 (≈ 30.1 µM) | 32 (≈ 60.2 µM) | 64 (≈ 120 µM) | 4 (≈ 7.53 µM) | > 128 |
| CCCCOc1ccc(C2NC(c3ccc(OCCCC)cc3)C3C(=NO)C2C(c2ccc(OCCCC)cc2)NC3c2ccc(OCCCC)cc2)cc1 (centres undefined) | > 128 | > 128 | 64 (≈ 85.6 µM) | 64 (≈ 85.6 µM) | > 128 | > 128 | 32 (≈ 42.8 µM) | 32 (≈ 42.8 µM) |
| CON=C1C2C(c3ccc(Cl)cc3)NC(c3ccc(Cl)cc3)C1C(c1ccc(Cl)cc1)NC2c1ccc(Cl)cc1 (centres undefined) | 128 (≈ 209 µM) | 32 (≈ 52.3 µM) | 4 (≈ 6.54 µM) | 8 (≈ 13.1 µM) | 4 (≈ 6.54 µM) | > 128 | 16 (≈ 26.2 µM) | > 128 |
| CON=C1C2C(c3cccc(F)c3)NC(c3cccc(F)c3)C1C(c1cccc(F)c1)NC2c1cccc(F)c1 (centres undefined) | > 128 | > 128 | 64 (≈ 117 µM) | 16 (≈ 29.3 µM) | 32 (≈ 58.7 µM) | > 128 | 16 (≈ 29.3 µM) | > 128 |
| ON=C1C2C(c3ccc(OCc4ccccc4)cc3)NC(c3ccc(OCc4ccccc4)cc3)C1C(c1ccc(OCc3ccccc3)cc1)NC2c1ccc(OCc2ccccc2)cc1 (centres undefined) | > 128 | > 128 | > 128 | > 128 | > 128 | > 128 | 128 (≈ 145 µM) | > 128 |
| ON=C1C2C(c3cccc(Oc4ccccc4)c3)NC(c3cccc(Oc4ccccc4)c3)C1C(c1cccc(Oc3ccccc3)c1)NC2c1cccc(Oc2ccccc2)c1 (centres undefined) | > 128 | > 128 | > 128 | > 128 | 128 (≈ 155 µM) | 128 (≈ 155 µM) | > 128 | > 128 |
| ON=C1C2C(c3ccc(Br)cc3)NC(c3ccc(Br)cc3)C1C(c1ccc(Br)cc1)NC2c1ccc(Br)cc1 (centres undefined) | 64 (≈ 82.6 µM) | > 128 | 128 (≈ 165 µM) | > 128 | > 128 | 32 (≈ 41.3 µM) | > 128 | > 128 |
